ChEMBL document CHEMBL4396879, “Conjugation of Short Peptides to Dibenzodiazepinone-Type Muscarinic Acetylcholine Receptor Ligands Determines M2R Selectivity” (J Med Chem, 2019)
Each block holds one compound with its values, some of them ahead of it.

What was measured:
[1] = Selectivity ratio of Ki for muscarinic M1 receptor (unknown origin) expressed in mouse A9L cell membranes to Ki for rat heart muscarinic M2 receptor; format: cell-based
[2] = target: T1, Muscarinic acetylcholine receptor M3 (Homo sapiens, UniProt P20309); assay: Displacement of [3H]-NMS from muscarinic M3 receptor (unknown origin) expressed in mouse A9L cell membranes after 60 mins by scintillation counting method
[3] = target: T2, Muscarinic acetylcholine receptor M2 (Rattus norvegicus, UniProt P10980); assay: Displacement of [3H]-NMS from rat heart muscarinic M2 receptor after 60 mins by scintillation counting method
T2 sequence (P10980 whole entry): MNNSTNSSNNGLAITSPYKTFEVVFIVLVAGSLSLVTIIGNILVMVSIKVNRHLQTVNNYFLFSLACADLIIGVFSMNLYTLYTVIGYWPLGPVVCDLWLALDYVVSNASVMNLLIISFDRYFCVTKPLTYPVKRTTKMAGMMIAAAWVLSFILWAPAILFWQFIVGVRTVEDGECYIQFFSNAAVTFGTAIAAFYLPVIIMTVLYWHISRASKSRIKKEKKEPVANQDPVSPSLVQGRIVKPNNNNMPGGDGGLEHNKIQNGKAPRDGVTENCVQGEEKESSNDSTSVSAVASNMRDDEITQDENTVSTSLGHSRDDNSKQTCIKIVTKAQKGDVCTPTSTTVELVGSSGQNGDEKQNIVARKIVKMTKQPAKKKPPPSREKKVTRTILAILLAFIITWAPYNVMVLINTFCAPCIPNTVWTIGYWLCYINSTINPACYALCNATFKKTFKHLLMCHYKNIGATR

[4] = Displacement of [3H]-NMS from muscarinic M4 receptor in mouse/rat NG108-15 cells after 60 mins by scintillation counting method; format: cell-based
[5] = target: T3, Muscarinic acetylcholine receptor M1 (Homo sapiens, UniProt P11229); assay: Displacement of [3H]-NMS from muscarinic M1 receptor (unknown origin) expressed in mouse A9L cells after 60 mins by scintillation counting method; format: cell-based
T3 sequence (P11229 whole entry): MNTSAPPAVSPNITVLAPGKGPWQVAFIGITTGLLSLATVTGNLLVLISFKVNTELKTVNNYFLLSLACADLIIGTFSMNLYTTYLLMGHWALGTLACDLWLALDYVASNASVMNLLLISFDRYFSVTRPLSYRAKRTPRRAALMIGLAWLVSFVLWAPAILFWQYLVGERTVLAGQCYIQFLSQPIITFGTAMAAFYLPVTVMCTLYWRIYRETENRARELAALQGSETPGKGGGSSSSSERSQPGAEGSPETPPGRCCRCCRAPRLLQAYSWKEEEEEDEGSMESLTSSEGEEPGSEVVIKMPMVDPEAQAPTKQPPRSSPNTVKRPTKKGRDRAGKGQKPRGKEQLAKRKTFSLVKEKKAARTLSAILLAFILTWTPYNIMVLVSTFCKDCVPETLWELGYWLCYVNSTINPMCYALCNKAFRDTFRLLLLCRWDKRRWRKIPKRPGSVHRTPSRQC

[6] = Selectivity ratio of Ki for muscarinic M4 receptor in mouse/rat NG108-15 cells to Ki for rat heart muscarinic M2 receptor; format: cell-based
[7] = Selectivity ratio of Ki for muscarinic M3 receptor (unknown origin) expressed in mouse A9L cell membranes to Ki for rat heart muscarinic M2 receptor; format: cell-based
[8] = target: T4, Muscarinic acetylcholine receptors; M2 & M3 (Homo sapiens) (UniProt P20309+P08172); assay: Selectivity ratio of Ki for human muscarinic M3 receptor expressed in stable CHO-K1 cells to Ki for human muscarinic M2 receptor expressed in stable CHO-K1 cells; format: cell-based
[9] = target: T5, Muscarinic acetylcholine receptor M2 and M5 (Homo sapiens) (UniProt P08172+P08912); assay: Selectivity ratio of Ki for human muscarinic M5 receptor expressed in stable CHO-K1 cells to Ki for human muscarinic M2 receptor expressed in stable CHO-K1 cells; format: cell-based
[10] = target: T6, Muscarinic acetylcholine receptor M2 (Homo sapiens, UniProt P08172); assay: Displacement of [3H]-QNB from human muscarinic M2 receptor expressed in stable CHO-K1 cells incubated for 120 mins by radioligand competition binding assay; format: cell-based
T6 sequence (P08172 whole entry): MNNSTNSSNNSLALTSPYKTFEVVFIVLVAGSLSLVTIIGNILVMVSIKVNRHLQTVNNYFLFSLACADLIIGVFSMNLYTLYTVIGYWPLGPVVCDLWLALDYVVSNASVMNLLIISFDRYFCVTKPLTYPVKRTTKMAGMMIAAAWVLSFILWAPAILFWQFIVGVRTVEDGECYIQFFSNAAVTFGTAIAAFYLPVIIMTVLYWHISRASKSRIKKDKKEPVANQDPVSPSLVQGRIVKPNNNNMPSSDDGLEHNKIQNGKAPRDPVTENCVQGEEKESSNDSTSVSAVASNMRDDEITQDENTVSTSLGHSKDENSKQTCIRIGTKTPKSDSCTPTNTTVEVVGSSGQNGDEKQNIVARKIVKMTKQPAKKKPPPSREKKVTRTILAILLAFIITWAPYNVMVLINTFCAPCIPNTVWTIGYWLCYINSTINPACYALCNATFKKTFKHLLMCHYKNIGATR

[11] = target: T6, Muscarinic acetylcholine receptor M2; assay: Displacement of [3H]-NMS from human muscarinic M2 receptor expressed in CHO-K9 cells after 3 hrs by microbeta2 scintillation counting method; format: cell-based
Summary of the method: (§1)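 [3H]NMS competition binding on intact CHO-hMxR cells in L15 medium with 1% BSA, 3 h at 22 ± 1 °C with gentle shaking. [3H]NMS was 0.2 nM (M1, M2, M3), 0.1 nM (M4) or 0.3 nM (M5). […] Cells were lysed in urea/acetic acid/Triton and counted by liquid scintillation. Ki from Cheng-Prusoff. Triplicates, ≥3 experiments.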

[12] = target: T1, Muscarinic acetylcholine receptor M3; assay: Displacement of [3H]-NMS from human muscarinic M3 receptor expressed in CHO-K9 cells after 3 hrs by microbeta2 scintillation counting method; format: cell-based; summary of the method: as §1
[13] = Stability of the compound in human plasma used as 1:2 ratio of plasma to pH 7.4 PBS assessed as intact compound at 100 uM incubated for 48 hr by LC-MS analysis; format: ADME, cell-free; conditions: plasma diluted with PBS (1:2), read-out: Stability
Summary of the method: (§2)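 Compound added at 100 μM (from 5 mM stock in acetonitrile/0.04% TFA 3:7) to heparinized human plasma/PBS pH 7.4 (1:2 v/v) with 10 μM 1-methyl-D-tryptophan as internal standard. Incubated shaking at 37 °C in triplicate. Aliquots were EtOH/acetonitrile-precipitated and analysed by RP-HPLC at 220 nm, with recovery correction against four-point calibrations.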

[14] = Stability of the compound in human plasma:PBS of pH 7.4 (1:2) assessed as intact compound at 100 uM incubated for 1 hr by LC-MS analysis; format: ADME, cell-free; conditions: plasma diluted with PBS (1:2), read-out: Stability; summary of the method: as §2
[15] = target: T3, Muscarinic acetylcholine receptor M1; assay: Displacement of [3H]-NMS from human muscarinic M1 receptor expressed in CHO-K9 cells after 3 hrs by microbeta2 scintillation counting method; format: cell-based; summary of the method: as §1
[16] = target: T4, Muscarinic acetylcholine receptors; M2 & M3 (Homo sapiens); assay: Selectivity ratio of Ki for human muscarinic M3 receptor expressed in CHO-K9 cells to Ki for human muscarinic M2 receptor expressed in CHO-K9 cells; format: cell-based
Summary of the method: (§3)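 Ratio of mean Ki values. Each Ki came from an individual [3H]NMS competition experiment at the given CHO-hMxR subtype, converting IC50 to Ki by Cheng-Prusoff before averaging.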

[17] = target: T7, Muscarinic acetylcholine receptor M4 (Homo sapiens, UniProt P08173); assay: Displacement of [3H]-NMS from human muscarinic M4 receptor expressed in CHO-K9 cells after 3 hrs by microbeta2 scintillation counting method; format: cell-based; summary of the method: as §1
T7 sequence (P08173 whole entry): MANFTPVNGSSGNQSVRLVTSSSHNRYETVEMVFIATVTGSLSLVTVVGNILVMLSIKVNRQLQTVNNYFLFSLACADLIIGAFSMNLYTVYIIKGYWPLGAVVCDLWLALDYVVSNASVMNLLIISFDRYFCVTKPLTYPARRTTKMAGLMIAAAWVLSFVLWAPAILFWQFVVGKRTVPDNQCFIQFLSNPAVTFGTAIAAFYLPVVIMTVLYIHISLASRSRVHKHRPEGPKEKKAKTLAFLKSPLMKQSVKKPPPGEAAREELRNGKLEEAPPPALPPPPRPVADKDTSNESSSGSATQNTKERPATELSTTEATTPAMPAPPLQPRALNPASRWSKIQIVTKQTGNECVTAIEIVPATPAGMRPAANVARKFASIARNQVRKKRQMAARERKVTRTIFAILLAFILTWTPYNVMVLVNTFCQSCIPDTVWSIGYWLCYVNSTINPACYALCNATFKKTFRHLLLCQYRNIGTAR

[18] = target: Muscarinic acetylcholine receptor M2 and M4 (Homo sapiens) (UniProt P08173+P08172); assay: Selectivity ratio of Ki for human muscarinic M4 receptor expressed in CHO-K9 cells to Ki for human muscarinic M2 receptor expressed in CHO-K9 cells; format: cell-based; summary of the method: as §3
[19] = target: Muscarinic acetylcholine receptors; M1 & M2 (Homo sapiens) (UniProt P11229+P08172); assay: Selectivity ratio of Ki for human muscarinic M1 receptor expressed in CHO-K9 cells to Ki for human muscarinic M2 receptor expressed in CHO-K9 cells; format: cell-based; summary of the method: as §3
[20] = Stability of the compound in human plasma used as 1:2 ratio of plasma to pH 7.4 PBS assessed as intact compound at 100 uM incubated for 24 hr […]; format: ADME, cell-free; conditions: plasma diluted with PBS (1:2), read-out: Stability
[21] = Stability of the compound in human plasma used as 1:2 ratio of plasma to pH 7.4 PBS assessed as intact compound at 100 uM incubated for 6 hr […]; format: ADME, cell-free; conditions: plasma diluted with PBS (1:2), read-out: Stability
[22] = target: T5, Muscarinic acetylcholine receptor M2 and M5 (Homo sapiens); assay: Selectivity ratio of Ki for human muscarinic M5 receptor expressed in CHO-K9 cells to Ki for human muscarinic M2 receptor expressed in CHO-K9 cells; format: cell-based; summary of the method: as §3
[23] = target: T8, Muscarinic acetylcholine receptor M5 (Homo sapiens, UniProt P08912); assay: Displacement of [3H]-NMS from human muscarinic M5 receptor expressed in CHO-K9 cells after 3 hrs by microbeta2 scintillation counting method; format: cell-based; summary of the method: as §1
T8 sequence (P08912 whole entry): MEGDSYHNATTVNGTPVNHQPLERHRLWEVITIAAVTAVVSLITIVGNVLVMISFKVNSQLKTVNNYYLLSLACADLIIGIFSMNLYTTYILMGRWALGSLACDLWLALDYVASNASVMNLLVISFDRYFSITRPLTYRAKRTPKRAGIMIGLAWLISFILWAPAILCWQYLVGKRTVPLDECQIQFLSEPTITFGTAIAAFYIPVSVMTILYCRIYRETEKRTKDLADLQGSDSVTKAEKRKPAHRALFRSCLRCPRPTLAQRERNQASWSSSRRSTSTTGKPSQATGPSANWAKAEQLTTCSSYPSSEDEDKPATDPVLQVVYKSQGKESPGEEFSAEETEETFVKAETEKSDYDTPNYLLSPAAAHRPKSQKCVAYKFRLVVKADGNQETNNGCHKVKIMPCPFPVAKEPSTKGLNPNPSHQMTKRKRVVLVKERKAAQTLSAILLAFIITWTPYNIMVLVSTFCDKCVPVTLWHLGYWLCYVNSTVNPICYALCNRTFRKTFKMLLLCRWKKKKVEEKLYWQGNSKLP

T1 sequence (P20309 whole entry): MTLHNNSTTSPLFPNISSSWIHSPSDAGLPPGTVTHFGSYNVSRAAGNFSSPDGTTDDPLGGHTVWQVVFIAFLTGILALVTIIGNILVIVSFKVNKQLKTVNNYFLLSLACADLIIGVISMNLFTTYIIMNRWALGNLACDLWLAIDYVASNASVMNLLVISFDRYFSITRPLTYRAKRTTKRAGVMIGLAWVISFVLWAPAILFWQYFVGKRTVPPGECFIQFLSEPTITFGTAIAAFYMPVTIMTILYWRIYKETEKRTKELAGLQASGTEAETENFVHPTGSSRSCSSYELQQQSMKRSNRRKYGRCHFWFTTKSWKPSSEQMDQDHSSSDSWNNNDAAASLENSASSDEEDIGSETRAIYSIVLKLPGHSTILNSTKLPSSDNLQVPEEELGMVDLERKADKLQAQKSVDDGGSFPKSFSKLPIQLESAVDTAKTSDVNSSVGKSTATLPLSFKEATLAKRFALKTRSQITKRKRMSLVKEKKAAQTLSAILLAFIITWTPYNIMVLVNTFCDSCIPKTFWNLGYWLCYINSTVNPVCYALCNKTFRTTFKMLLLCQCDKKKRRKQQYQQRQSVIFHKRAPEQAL
T4 sequence (P20309 whole entry, looked up, one chain of several): as the sequence (P20309 whole entry) above

Ki [2]: 10 nM
Ki [3]: 0.316 nM
Ki [5]: 3.98 nM
Structure (SMILES): CCN(CC)CCCCC1CCN(CC(=O)N2c3ccccc3NC(=O)c3ccccc32)CC1
Ratio Ki [1]: 13
pKi [4]: 8.7
Ratio Ki [6]: 7
Ratio Ki [7]: 37

Ratio Ki [8]: 172
Ratio Ki [9]: 48
Ki [10]: 2.69 nM
Structure (SMILES): Cc1ccccc1C(=O)N1CCC(N2CCC(Cc3ccc(S(=O)(=O)c4cccc(Cl)c4)cc3)CC2)CC1

Ki [11]: 1.48 nM
Ki [12]: 776 nM
remaining at 48 h, 100 µM [13]: 83%
remaining at 1 h, 100 µM [14]: > 99%
Ki [15]: 22.9 nM
Ratio Ki [16]: 620
Ki [17]: 17.4 nM
Ratio Ki [18]: 11
Ratio Ki [19]: 15
remaining at 24 h, 100 µM [20]: > 99%
remaining at 6 h, 100 µM [21]: > 99%
Ratio Ki [22]: 260
Ki [23]: 363 nM
Structure (SMILES): CC(=O)N[C@@H](CCCNC(=N)N)C(=O)N[C@@H](CCCCN)C(=O)NCC(=O)NCCCCC1CCN(CC(=O)N2c3ccccc3NC(=O)c3ccccc32)CC1
